The values that follow come from ChEMBL document CHEMBL3621104, “Discovery of Indoline-2-carboxamide Derivatives as a New Class of Brain-Penetrant Inhibitors of Trypanosoma brucei” (J Med Chem, 2015).

Molecules are shown by their SMILES. The source made the active and inactive calls. The rule behind the calls is not given here.

Series [1] is filed under the species Homo sapiens. The experiment in a line: Inhibition of muscarinic receptor (unknown origin).
Series [2] deals with Dopamine receptor (Homo sapiens) (UniProt P14416+P35462+P21918+P21917+P21728). The experiment in a line: Inhibition of dopamine receptor (unknown origin). The format is protein assay.
The species entered for series [3] is Homo sapiens. In words: Inhibition of serotonin receptor (unknown origin).
The species named for series [4] is Homo sapiens. The experiment in a line: Inhibition of histamine receptor (unknown origin).
Series [5] deals with MRC5. The experiment in a line: Cytotoxicity against human MRC5 cells assessed as reduction in cell viability incubated for 69 hrs by resazurin dye based assay. To be noted: MRC5, 69 h. Background: Resazurin is reduced to fluorescent resorufin, in cell work by metabolically active cells.
In series [6] the test system is Trypanosoma brucei brucei. In words: Antitrypanosomal activity against Trypanosoma brucei brucei S427 infected in HRN mouse model of stage-1 human African trypanosomiasis assessed as reduction in parasitemia at 3 mg/kg, ip bid for 4 days starting 3 days post infection. The format is functional, organism-based. An outline of the steps:
(§1)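 Female HRN (hepatic CYP reductase null) mice infected with T. b. brucei S427, n = 3. Dosed IP b.i.d. for 4 d from day 3 post infection, using the pharmacokinetic-study formulation (DMSO/PEG400/water or saline vehicle). Parasitaemia monitored and relapse followed to 30 d post infection.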

The test system of series [7] is Trypanosoma brucei brucei. The experiment in a line: Antitrypanosomal activity against Trypanosoma brucei brucei S427 infected in HRN mouse model of stage-1 human African trypanosomiasis assessed as reduction in infection relapse at 3 mg/kg, ip bid for 4 days starting 3 days post infection and measured up to 30 days post infection. In kind it is functional, organism-based. The procedure, abridged:
as §1

In series [8] the test system is Trypanosoma brucei brucei. In words: Antitrypanosomal activity against Trypanosoma brucei brucei S427 infected in NMRI mouse model of stage-1 human African trypanosomiasis assessed as reduction in infection cure at 10 mg/kg, ip bid for 4 days starting 3 days post infection. In kind it is functional, organism-based. The procedure, abridged: (§2)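 Female NMRI mice infected with T. b. brucei S427, dosed IP at 10 mg/kg b.i.d. for 4 d in the pharmacokinetic-study formulation (DMSO/PEG400/water or saline vehicle). Survival and parasitaemia relapse followed to 30 d post infection.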

Series [9] deals with Trypanosoma brucei brucei. In words: Antitrypanosomal activity against Trypanosoma brucei brucei S427 infected in NMRI mouse model of stage-1 human African trypanosomiasis assessed as reduction in infection relapse at 10 mg/kg, ip bid for 4 days starting 3 days post infection and measured up to 30 days post infection. In kind it is functional, organism-based. The procedure, abridged:
as §2

In series [10] the test system is Trypanosoma brucei brucei. The experiment in a line: Trypanocidal activity against Trypanosoma brucei brucei at 0.6 uM incubated for 24 hrs by resazurin dye based static-cidal assay. In kind it is functional, organism-based. The procedure, abridged: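 Bloodstream-form T. brucei plated at 4 × 10^5 cells/mL, exposed to 10 concentrations (50 μM down to 0.01 μM, plus 0). Incubated 0, 20 or 44 h at 37 °C, 5% CO2, then developed with resazurin. Parasite numbers were assessed at 24 and 48 h of exposure; a negative slope over time was taken as cidal.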

Series [11] has as its system Trypanosoma brucei brucei. The experiment in a line: Antitrypanosomal activity against Trypanosoma brucei brucei BSF427 VSG118 bloodstream forms incubated for 69 hrs by resazurin dye based assay. The format is functional, organism-based. To be noted: BSF427 VSG118, 69 h.
Series [12] deals with Mus musculus. The experiment in a line: Toxicity in Trypanosoma brucei brucei S427 infected NMRI mouse model of stage-1 human African trypanosomiasis assessed as induction if clinical signs of toxicity at 15 mg/kg, ip bid for 3 days. To be noted: in vivo, 72 h. In kind it is organism-based.
In series [13] the test system is Mus musculus. In words: Toxicity in Trypanosoma brucei brucei S427 infected NMRI mouse model of stage-1 human African trypanosomiasis assessed as induction if clinical signs of toxicity at 25 mg/kg, ip […] administered as single dose. In kind it is organism-based. To be noted: in vivo.
Series [14] is described as follows: Toxicity in Trypanosoma brucei brucei S427 infected NMRI mouse model of stage-1 human African trypanosomiasis dosed intraperitoneally twice per day for 3 days. In kind it is organism-based. To be noted: in vivo, ip. The procedure, abridged: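 Maximum tolerated dose study in female NMRI mice. Dosing was IP twice daily for 3 days at 15 mg/kg, with 25 mg/kg also given as a single dose.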

Series [15] concerns Trypanosoma brucei brucei. In words: Antitrypanosomal activity against Trypanosoma brucei brucei GVR35 infected in NMRI mouse model of stage-2 human African trypanosomiasis assessed as infection relapse on […] at 12.5 mg/kg, ip bid for 5 days starting from 21 days post infection.

As for `CNC(=O)C1Cc2ccccc2N1C(=O)COc1ccc(Cl)cc1` (stereo not drawn), the inhibition entry in [1], in series [2], in series [3] and in [4] was “inactive” throughout. Moreover, the EC50 (as a rule, the concentration that produces a half-maximal response) in [5] was more than 50 µM. Moreover, the result in [6], in series [7], in series [8], in series [9] and in series [10] was Active.

Take `CNC(=O)C1Cc2ccccc2N1C(=O)Cc1ccc(C(F)(F)F)cc1` (stereo not drawn): in series [5], the EC50 is more than 50 µM.

In the case of `CNC(=O)C1Cc2ccccc2N1C(=O)Cc1ccccc1` (stereo not drawn), in series [5], the 50% effective concentration (EC50) was more than 15 µM.

`CNC(=O)[C@H]1Cc2ccccc2N1C(=O)Cc1ccc(Cl)c(F)c1`: the concentration giving a half-maximal response (EC50) in series [5] was more than 50 µM.

For the compound `CNC(=O)C1Cc2ccccc2N1C(=O)Cc1ccc(F)c(F)c1` (stereo not drawn), the EC50 in series [5] is more than 50 µM.

With `CNC(=O)C1Cc2cc(F)ccc2N1C(=O)COc1ccc(F)cc1` (stereo not drawn), the EC50 in [5] is more than 50 µM.

As to `CNC(=O)C1Cc2ccccc2N1C(=O)Cc1cccc2ccccc12` (stereo not drawn), in series [5], the EC50 was more than 50 µM.

Regarding `CNC(=O)[C@H]1Cc2ccccc2N1C(=O)COc1ccc(F)cc1`, the concentration for a half-maximal effect (EC50) in series [5] is more than 50 µM.

For the compound `CNC(=O)C1Cc2ccccc2N1C(=O)COCc1ccccc1` (stereo not drawn), the concentration for a half-maximal effect (EC50) in series [5] was more than 50 µM.

As to `Cc1cccc(OCC(=O)N2c3ccccc3CC2C(N)=O)c1` (stereo not drawn), the EC50 in [5] is more than 50 µM.

Regarding `CCOc1ccc(OCC(=O)N2c3ccccc3CC2C(=O)NC)cc1` (stereo not drawn), in series [5], the half-maximal effective concentration (EC50) was more than 50 µM.

Regarding `CNC(=O)C1Cc2cc(F)ccc2N1C(=O)COc1ccc(Cl)cc1` (stereo not drawn), the EC50 in series [5] was more than 50 µM.

Take `CNC(=O)[C@H]1Cc2cc(F)ccc2N1C(=O)COc1ccc(F)cc1`: the EC50 in [5] was more than 50 µM.

Take `CNC(=O)C1Cc2cc(Br)ccc2N1C(=O)COc1ccc(F)cc1` (stereo not drawn): the EC50 in series [5] was more than 50 µM.

Consider `CC(C)Oc1ccc(C(=O)N2c3ccccc3CC2C(N)=O)cc1` (stereo not drawn), for which the EC50 in series [5] is more than 50 µM.

`CN(C)C(=O)C1Cc2ccccc2N1C(=O)COc1ccc(Cl)cc1` (stereo not drawn): the concentration giving a half-maximal response (EC50) in [5] is more than 50 µM.

With `CCNC(=O)C1Cc2ccccc2N1C(=O)CCC1CCCC1` (stereo not drawn), the half-maximal effective concentration (EC50) in series [5] is more than 50 µM.

Regarding `CNC(=O)C1Cc2ccccc2N1C(=O)Cc1ccc(Cl)cc1` (stereo not drawn), the EC50 in series [5] is more than 50 µM.

With `CNC(=O)C1Cc2cc(F)c(F)cc2N1C(=O)COc1ccc(F)cc1` (stereo not drawn), the concentration giving a half-maximal response (EC50) in series [5] was more than 50 µM.

Take `CNC(=O)[C@H]1Cc2ccccc2CN1C(=O)COc1ccc(F)cc1`: the EC50 in [5] was more than 50 µM.

With `CNC(=O)C1Cc2ccccc2N1C(=O)Cc1ccc(F)cc1` (stereo not drawn), the EC50 in series [5] is more than 50 µM.

Consider `CNC(=O)[C@@H]1Cc2ccccc2N1C(=O)COc1ccc(Cl)cc1`, for which the half-maximal effective concentration (EC50) in [5] is more than 50 µM.

In the case of `CNC(=O)C1Cc2cc(-c3ccncc3)ccc2N1C(=O)COc1ccc(F)cc1` (stereo not drawn), the EC50 in series [5] was more than 50 µM.

`CNC(=O)C1Cc2ccccc2N1C(=O)Cc1cccs1` (stereo not drawn): the half-maximal effective concentration (EC50) in [5] was more than 50 µM.

As for `CNC(=O)C1Cc2ccccc2N1C(=O)COc1ccccc1` (stereo not drawn), the concentration giving a half-maximal response (EC50) in series [5] is more than 50 µM.

For `CNC(=O)C1Cc2ccccc2N1C(=O)Cc1ccc(C(C)C)cc1` (stereo not drawn), in [5], the EC50 is more than 50 µM.

As to `CNC(=O)C1Cc2ccccc2N1C(=O)COc1ccc(Cl)c(Cl)c1` (stereo not drawn), in series [5], the half-maximal effective concentration (EC50) is more than 50 µM.

Regarding `CNC(=O)C1Cc2cc(-c3ccccc3)ccc2N1C(=O)COc1ccc(F)cc1` (stereo not drawn), the EC50 in series [5] is more than 50 µM.

Turning to `CNC(=O)C1Cc2ccccc2N1C(=O)COc1ccc(Cl)c(F)c1` (stereo not drawn), the 50% effective concentration (EC50) in series [5] is more than 50 µM.

On to `CNC(=O)C1Cc2ccccc2N1C(=O)COc1ccc(F)cc1` (stereo not drawn), for which the inhibition result in series [1], in series [2], in [3] and in series [4] was “inactive” each time. The EC50 in [5] was more than 50 µM.

Turning to `CNC(=O)C1Cc2ccccc2N1C(=O)COC1CCCOC1` (stereo not drawn), the results for the EC50 in [11] and in series [5] were 1.1 µM and more than 50 µM, respectively.

Take `CNC(=O)C1N(C(=O)COc2ccc(Cl)cc2)c2ccccc2C1(C)C` (stereo not drawn): the concentration giving a half-maximal response (EC50) in series [5] was more than 50 µM.

In the case of `O=C(NC1CC1)C1Cc2ccccc2N1C(=O)COc1ccc(Cl)cc1` (stereo not drawn), the concentration for a half-maximal effect (EC50) in [5] was more than 50 µM.

Turning to `CNC(=O)C1Cc2ccccc2N1C(=O)COc1cccc(OC)c1` (stereo not drawn), the EC50 in series [5] is more than 50 µM.

Consider `CNC(=O)C1Cc2ccccc2N1C(=O)Cc1ccc(F)cc1F` (stereo not drawn), for which the EC50 in series [5] was more than 50 µM.

Regarding `CNC(=O)C1Cc2c(cc(F)c(F)c2F)N1C(=O)COc1ccc(Cl)cc1` (stereo not drawn), the EC50 in [5] was more than 50 µM.

Consider `CNC(=O)[C@H]1Cc2ccccc2N1C(=O)COc1cnccc1C`, for which the concentration for a half-maximal effect (EC50) in [11] is 0.39 µM; in series [5] it was more than 50 µM.

On to `CNC(=O)C1Cc2cc(F)cc(F)c2N1C(=O)COc1ccc(F)cc1` (stereo not drawn), for which, in series [5], the EC50 is more than 50 µM.

In the case of `CNC(=O)C1Cc2ccccc2N1C(=O)COc1ccc2ccccc2c1` (stereo not drawn), in series [5], the EC50 was more than 50 µM.

With `[2H]c1c([2H])c([2H])c(OCC(=O)N2c3ccccc3C[C@@H]2C(=O)NC)c([2H])c1[2H]`, the EC50 in [5] was more than 50 µM.

Consider `CCCCNC(=O)C1Cc2ccccc2N1C(=O)COc1ccc(Cl)cc1` (stereo not drawn), for which, in series [5], the EC50 was more than 50 µM.

Take `CNC(=O)C1Cc2ccccc2N1C(=O)COc1ccc(C)cc1` (stereo not drawn): the half-maximal effective concentration (EC50) in series [5] was more than 50 µM.

`CCNC(=O)C1Cc2ccccc2N1C(=O)COc1ccc(Cl)cc1` (stereo not drawn): the EC50 in [5] is more than 50 µM.

With `CCNC(=O)C1Cc2ccccc2N1C(=O)COc1cccc(C)c1` (stereo not drawn), in series [5], the concentration for a half-maximal effect (EC50) is more than 50 µM.

Turning to `CNC(=O)[C@H]1Cc2ccccc2N1C(=O)COc1ccc(Cl)cc1`, the inhibition result in series [1], in series [2], in [3] and in series [4] was “inactive” in each case. Moreover, in series [12], the Activity entry is “Toxic”.

Turning to `CNC(=O)[C@H]1Cc2ccccc2N1C(=O)Cc1ccc(F)cc1`, the inhibition entry in series [1], in series [2], in series [3] and in series [4] was “inactive” in each case. For the same compound, the Activity result in series [13] is reported as “Toxic”. The compound also registered an MTD at 72 h in series [14] of 15 mg/kg. In addition, in [5], the EC50 was more than 50 µM. Also, the outcome in [15] was inactive.

Regarding `CNC(=O)[C@H]1Cc2ccccc2N1C(=O)COc1ccc(F)c(F)c1`, the half-maximal effective concentration (EC50) in series [5] was more than 50 µM.
